LEDGF integ inh: blocks HIV-1 LEDGF/p75-dependent DNA integration | TR-FRET IN-LEDGF/p75 DNA integration, Eu/Cy5 | inhibition, % at 3.7 µM | actives 0.64% (n = 370,000);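 active = inhibition above the screen-wide mean plus 3 SD, cut at about 13% in these data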;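 also: signal is the Cy5 over europium emission ratio at 671 and 618 nm; 0% = plate median of compound wells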
ASAP1 GAP inh: ASAP1 ArfGAP inhibition; actives 0.19% (n = 360,000); ASAP1-stimulated ARF1 GTP hydrolysis, GDP FP detection; Q9ULH1; inhibition, % at 16.5 µM; in the data active = inhibition above about 25%;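 also: 0% = vehicle with enzyme and substrate and 100% = no enzyme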
CASP6 VEID inh: blocks human caspase-6 cleavage activity; P55212; purified caspase-6, Z-VEID-R110 cleavage fluorescence; inhibition, % at 12.5 µM; actives 0.53% (n = 350,000); AID 686996;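 active = mean inhibition across replicates at least about 35%, with every replicate also reaching that limit, limit read from the data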;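 also: 0% = median of neutral control wells and 100% = no fluorescence left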
Target sequence (P55212 24-179 limits assumed): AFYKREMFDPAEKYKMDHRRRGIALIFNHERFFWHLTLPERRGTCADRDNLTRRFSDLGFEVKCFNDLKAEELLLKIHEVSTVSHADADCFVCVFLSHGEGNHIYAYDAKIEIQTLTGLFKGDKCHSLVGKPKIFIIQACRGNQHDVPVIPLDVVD
Target sequence (P55212 194-293 limits assumed): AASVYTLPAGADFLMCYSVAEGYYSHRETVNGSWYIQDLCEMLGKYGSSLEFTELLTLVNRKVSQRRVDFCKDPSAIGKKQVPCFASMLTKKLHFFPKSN
ARFGAP1 inhibitor: inhibitors of rat ARFGAP1; Q62848; Arfgap1-stimulated ARF1 GTP hydrolysis, GDP FP detection; inhibition, % at 16.5 µM; actives 0.26% (n = 360,000); AID 651572;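 active = inhibition above a per-plate limit, mean inhibition of low control wells plus 3 SD, cut at about 25% in these data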;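 also: 0% = DMSO wells with enzyme and 100% = wells lacking Arfgap1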
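Material – truncated rat Arfgap1 GAP domain · Buffer or medium – HEPES-based buffer, pH 7.5 · Reagent – human ARF1(Δ1-17)-GTP substrate · Dosing – 16.5 µM single point, 1.26% DMSO · Schedule – GTP hydrolysis reaction 2 h at 25 °C · Technique – GDP detection by fluorescence polarization · Benchmarks – No-Arfgap1 wells (100%) versus DMSO full-reaction wells (0%) · Repeats – single replicate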
TDP2 absorb: blocks human TDP2 phosphodiesterase activity; O95551; recombinant TDP2, T5PNP hydrolysis, p-nitrophenol absorbance 415 nm; inhibition, % at 12.8 µM; actives 0.34% (n = 370,000);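 active = inhibition above the mean of all tested compounds plus 3 SD, set per campaign, cut at about 25% in these data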;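 also: 0% = DMSO with enzyme and 100% = buffer with substrate but no TDP2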
Target sequence (O95551 whole entry, looked up): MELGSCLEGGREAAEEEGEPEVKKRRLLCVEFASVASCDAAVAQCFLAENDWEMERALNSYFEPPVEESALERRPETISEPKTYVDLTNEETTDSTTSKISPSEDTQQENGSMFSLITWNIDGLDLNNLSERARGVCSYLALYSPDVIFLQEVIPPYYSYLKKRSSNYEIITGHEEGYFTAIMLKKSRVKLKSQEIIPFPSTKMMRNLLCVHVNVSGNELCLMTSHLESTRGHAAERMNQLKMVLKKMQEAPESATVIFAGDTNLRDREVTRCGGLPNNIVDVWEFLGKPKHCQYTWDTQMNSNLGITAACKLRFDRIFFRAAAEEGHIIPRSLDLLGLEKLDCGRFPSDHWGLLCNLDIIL
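Incubation: 2 h at 37 °C; Test system: recombinant human TDP2; Quantity: enzyme 120 nM; Read-out basis: percent inhibition; Medium: 50 mM Tris-HCl pH 7.5 with Mg2+, KCl, DTT, BSA; Repeats: single replicate; Compound: 12.8 µM single point, 1% DMSO; Signal: epi absorbance; Reagent: 5 mM T5PNP chromogenic substrate; Benchmarks: no-enzyme high, DMSO-plus-enzyme low.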
IN multimer up: HIV-1 integrase multimerization activation, counter-screen. shares compounds with LEDGF integ inh. TR-FRET HIV-1 integrase multimerization, biochemical. activation, % at 7.7 µM. actives 17% (n = 2,000). AID 1053131; in the data active = activation above about 8.9%
TR-FRET interf: TR-FRET optical interference, LEDGF/p75 integration counter-screen | 2,000 tested, under 10 active | AID 1053135 | shares compounds with LEDGF integ inh | TR-FRET optical interference counterscreen, HIV-1 IN multimerization | inhibition, % at 7.7 µM;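 active = inhibition above the mean over all tested compounds plus 3 SD, which no compound reached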;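 also: 0% = integrase with antibodies and DMSO and 100% = antibodies without integrase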
IN-LEDGF confirm: LEDGF/p75-dependent HIV-1 integration inhibition, confirmation. shares compounds with LEDGF integ inh. TR-FRET LEDGF/p75-dependent HIV-1 integration, biochemical. inhibition, % at 3.7 µM. actives 36% (n = 2,000). AID 1053136; in the data active = inhibition above about 14%
Active calls of the source: *; . = no result given. This is a sample that favours compounds with a hit; in the whole collection about 1.3% have one here.

SMILES | LEDGF integ inh | ASAP1 GAP inh | CASP6 VEID inh | ARFGAP1 inhibitor | TDP2 absorb | IN multimer up | TR-FRET interf | IN-LEDGF confirm
Cc1cc(C)cc(N2C(=O)NC(=O)/C(=C\C=C\c3ccco3)C2=O)c1 | 35* | 5 | 28 | 8 | 7 | -1 | 3 | 29*
Cc1cc(/C=C2/C(=O)NC(=O)N(Cc3ccco3)C2=O)c(C)n1-c1ccccc1O | 26* | 1 | 24 | 2 | -11 | 1 | -3 | -3
Cc1ccccc1-c1ccc([C@@H]2[C@@H](CO)N3CCCCN(C(=O)Cc4ccccn4)C[C@@H]23)cc1 | . | . | -1 | . | . | . | . | .
BrCCc1ccccc1 | -5 | -3 | 1 | -5 | 0 | . | . | .
Cn1c[n+](C)cc1C(O)c1ccccc1 (centres undefined) | 2 | 8 | . | 15 | -8 | . | . | .
CC(C)c1ccc(N2C(=O)NC(=O)/C(=C/C=C/c3ccco3)C2=O)cc1 | 24* | 2 | . | 13 | 3 | 3 | -12 | 27*
O=c1[nH]c(=O)n(Cc2ccco2)c(O)c1C=NCc1ccco1 | 15* | 6 | . | 11 | 23 | -2 | 9 | 12
CCc1ccc(N2C(=O)NC(=O)/C(=C\C=C\c3ccco3)C2=O)cc1 | 35* | 16 | 54* | 17 | 5 | 0 | -1 | 40*
CC1=NN(c2ccccc2)C(=O)C1/C=C1\C(=O)NC(=O)N(c2cc(C)cc(C)c2)C1=O (centres undefined) | 5 | -7 | . | 1 | 20 | . | . | .
COc1ccc(-c2ccc3c(c2)CN(c2cccc(Cl)c2)Cc2cnnn2-3)cc1 | 73* | -4 | . | 1 | -9 | -1 | 5 | 14*
CCc1nc2ccccc2c(=O)n1-c1ccccc1OC | 25* | -2 | 1 | 3 | 2 | 1 | -3 | -5
NN=C1C(Cl)=C(Cl)C(Cl)=C1Cl | 22* | -2 | 97* | 19 | -8 | -1 | 5 | 3
Cn1cccc1/C=C1/C(=O)NC(=O)N(Cc2ccc(F)cc2)C1=O | 1 | 8 | 23 | 6 | 2 | . | . | .
C=C(C)CC1(CC)C(=O)NC(=S)NC1=O | 20* | -2 | -5 | 1 | -5 | 1 | -3 | -5
CCCCN1C(=O)/C(=C/C=C/c2ccco2)C(=O)NC1=S | 56* | 0 | 78* | -11 | 4 | 3 | -17 | 74*
CCN(CC)CCN=Cc1c(O)n(Cc2ccco2)c(=O)[nH]c1=O | -1 | -14 | -6 | -2 | -3 | . | . | .
CCCCC(=O)N/N=C/c1c(O)n(Cc2ccco2)c(=O)[nH]c1=O | 27* | 2 | . | 3 | 10 | 0 | -2 | 2
Cc1cc(/C=C2/C(=O)NC(=O)N(C)C2=O)c(C)n1-c1ccccc1 | -3 | -16 | -11 | 8 | 5 | . | . | .
CC(C)n1c(=O)c(C=Nc2ccc(S(N)(=O)=O)cc2)c(O)n(Cc2ccco2)c1=O | 17* | -5 | 12 | 13 | -1 | 0 | 1 | 5
CCC(C)C1(CC)C(=O)NC(=O)N=C1N (centres undefined) | -5 | -2 | . | 11 | 5 | . | . | .
N#CC(C#N)=Cc1ccc(-c2ccccc2F)o1 | 2 | -19 | 2 | 1 | -15 | . | . | .
COc1ccccc1NC(=O)c1cn(CCC#N)nc1-c1ccc(F)cc1 | 5 | -10 | 1 | -7 | 2 | . | . | .
Clc1cccc(N2Cc3cc(N4CCOCC4)ccc3-n3nncc3C2)c1 | 6 | -12 | 4 | 8 | 8 | . | . | .
CN(C)[C@@H]1C(=O)C(C(N)=O)=C(O)[C@@]2(O)C(=O)C3=C(O)c4c(O)cccc4[C@@](C)(O)C3[C@H](O)C12 (some centres undefined) | 42* | 6 | 45* | -3 | 14 | 15* | -53 | 25*
CCC(=NCC1CCCO1)c1c(O)n(Cc2ccccc2)c(=O)[nH]c1=O (centres undefined) | 5 | 0 | . | 2 | -28 | . | . | .
SMILES | LEDGF integ inh | ASAP1 GAP inh | CASP6 VEID inh | ARFGAP1 inhibitor | TDP2 absorb | IN multimer up | TR-FRET interf | IN-LEDGF confirm
O=C(c1ccccc1)C1NC1c1ccccc1 (centres undefined) | 0 | -2 | 0 | 3 | 5 | . | . | .
C=C1[C@H]2CC[C@H]3[C@]4(C)C[C@H](O[C@@H]5OC(CO)[C@@H](OSOOO)[C@H](OS(=O)(=O)O)[C@H]5OC(=O)CC(C)C)C[C@@H](C(=O)O)[C@H]4CC[C@]3(C2)[C@H]1O (some centres undefined) | 14* | 3 | 1 | -6 | -15 | -2 | 11 | 15*
O=C1NC(=O)N(c2ccccc2)C(=O)/C1=C\C=C\c1ccccc1 | 0 | -3 | 0 | 0 | 2 | . | . | .
O=C1NC(=O)N(Cc2ccc(F)cc2)C(=O)/C1=C\C=C\c1ccco1 | 30* | 17 | 23 | 13 | 2 | 3 | -11 | 20*
CCN(CC)c1ccc(/C=C2/C(=O)NC(=O)N(CC3CCCO3)C2=O)cc1 (centres undefined) | -1 | 6 | . | 4 | 3 | . | . | .
CCCCn1c(=O)c(C=Nc2ccc(Cl)cc2)c(O)n(Cc2ccco2)c1=O | 2 | 5 | 3 | -7 | -6 | . | . | .
Cc1ccc(N2C(=O)NC(=O)/C(=C/C=C/c3ccco3)C2=O)cc1 | 35* | -8 | . | -3 | 7 | -1 | 5 | 24*
CCc1ccccc1N1C(=O)/C(=C/c2ccc(N3CCN(C)CC3)o2)C(=O)NC1=S | 17* | 2 | 12 | -4 | -1 | 2 | -8 | 14*
CN1CC[C@]23c4c5ccc(O)c4OC2C(O)C=CC3[C@H]1C5 (some centres undefined) | 3 | -13 | 3 | 9 | . | . | . | .
CN(C)[C@@H]1C(=O)C(C(N)=O)=C(O)[C@@]2(O)C(=O)C3=C(O)c4c(O)ccc(Cl)c4[C@@](C)(O)C3C[C@@H]12 (some centres undefined) | 28* | -3 | 44* | -4 | -8 | 14* | -69 | 28*
Cn1cccc1/C=C1\C(=O)NC(=O)N(Cc2ccccc2)C1=O | 1 | 5 | 28 | 0 | 5 | . | . | .
Cc1ccc(-c2nc3ccccc3c(=O)n2-c2ncccc2C)cc1 | 4 | -11 | 0 | -2 | 1 | . | . | .
Cc1ccccc1-n1c(O)c(/C=N/N2CCOCC2)c(=O)[nH]c1=S | -1 | -7 | . | -13 | 10 | . | . | .
CCN(CC)c1ccc(/C=C2\C(=O)NC(=O)N(Cc3ccco3)C2=O)cc1 | 71* | 12 | . | 4 | 2 | -1 | 3 | 54*
